This assay relates to Mycobacterium tuberculosis. The assay is described as follows: Antibacterial activity against Mycobacterium bovis BCG grown in 7H9 medium after 6 days by resazurin-based fluorescent method. Conditions: variant bovis BCG, 144 h. Type of assay: functional. In outline:
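M. bovis BCG at 10⁵ CFU/ml in 7H9 with 0.025% tyloxapol and 2% glucose. Compounds tested as 10 two-fold dilutions from 50 μM. Incubated 6 days at 37 °C, then resazurin added for a further 48 h. Endpoint fluorescence read at excitation 530 nm, emission 590 nm.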
For orientation: Resazurin is reduced to fluorescent resorufin, in cell work by metabolically active cells.

Structures are written as SMILES. ≈ marks a conversion by molar mass, not a printed value.

Turning to `CN1CCN(c2ccc(NC(=O)c3cc(N(CCCN)Cc4ccccc4)ncn3)cc2)CC1`, the MIC stood at 18.6 µM (≈ 8.55 µg/mL).

As a reminder, the MIC is the lowest concentration that inhibits growth of the organism.
